Screening results from PubChem.
ARFGAP1 inh – inhibits rat ARF GTPase activating protein 1; Q62848; Arfgap1-stimulated ARF1 GTP hydrolysis, GDP FP detection; inhibition, % at 16.5 µM; 360,000 compounds, 0.26% hits;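 active = inhibition above a per-plate limit, mean inhibition of low control wells plus 3 SD, cut at about 25% in these data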;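 note: 0% = DMSO wells with enzyme and 100% = wells lacking Arfgap1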
Target sequence (Q62848 1-136 limits assumed): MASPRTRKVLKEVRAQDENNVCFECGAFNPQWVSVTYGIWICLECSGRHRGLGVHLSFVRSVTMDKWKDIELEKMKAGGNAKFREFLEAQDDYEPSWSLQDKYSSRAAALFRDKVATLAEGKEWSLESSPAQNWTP
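Material: rat Arfgap1 catalytic domain, aa 1-136; also added: human ARF1(Δ1-17)-GTP substrate; compound dosing: one concentration, 16.5 µM, DMSO 1.26%; incubation: GTP hydrolysis reaction 2 h at 25 °C; measured by: Tracer-displacement fluorescence polarization with EDTA stop, 620/688 nm; evaluation: % inhibition from polarization; repeats: one replicate per compound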
PAFAH1B3 inh – inhibitors of human PAFAH1B3; AID 492972; inhibition, % at 3.39 µM; Q15102; recombinant PAFAH1B3, FP-rhodamine probe, fluorescence polarization; 340,000 compounds, 0.28% hits;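 active = inhibition above the screen-wide average of all tested compounds plus 3 SD, cut at about 25% in these data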;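 note: 0% = enzyme with DMSO only and 100% = wells lacking PAFAH1B3 protein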
Target sequence (Q15102 whole entry, looked up): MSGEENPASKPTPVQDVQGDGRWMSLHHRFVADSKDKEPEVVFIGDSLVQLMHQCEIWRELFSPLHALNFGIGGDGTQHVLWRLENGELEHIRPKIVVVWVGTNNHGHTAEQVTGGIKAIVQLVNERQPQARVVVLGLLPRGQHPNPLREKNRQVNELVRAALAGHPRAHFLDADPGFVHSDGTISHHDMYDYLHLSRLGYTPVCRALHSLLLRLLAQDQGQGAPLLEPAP
ASAP1 GAP inh – inhibitors of human ASAP1 ArfGAP activity; Q9ULH1; ASAP1-stimulated ARF1 GTP hydrolysis, GDP FP detection; inhibition, % at 16.5 µM; 360,000 compounds, 0.19% hits; AID 624377; in the data active = inhibition above about 25%;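 note: 0% = vehicle with enzyme and substrate and 100% = no enzyme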
PAFAH1B2 inh – blocks human PAF acetylhydrolase 1b catalytic subunit 2; recombinant PAFAH1B2, FP-rhodamine activity probe, fluorescence polarization; inhibition, % at 3.39 µM; 340,000 compounds, 1.2% hits; AID 492953;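 active = inhibition above the mean of all tested compounds plus 3 SD, cut at about 24% in these data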;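 note: 0% = enzyme with DMSO and 100% = wells lacking PAFAH1B2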
Target sequence (P68402 whole entry, looked up): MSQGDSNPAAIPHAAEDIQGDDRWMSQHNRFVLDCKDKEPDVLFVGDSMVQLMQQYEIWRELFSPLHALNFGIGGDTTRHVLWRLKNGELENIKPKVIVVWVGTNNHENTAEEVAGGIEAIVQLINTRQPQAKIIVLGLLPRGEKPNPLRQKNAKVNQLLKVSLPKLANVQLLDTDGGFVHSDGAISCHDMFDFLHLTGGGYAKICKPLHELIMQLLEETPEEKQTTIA
PAFAH2 FP inh – inhibitors of human PAFAH2 | inhibition, % at 3.39 µM | 340,000 compounds, 0.99% hits | recombinant PAFAH2, FP-rhodamine activity probe, fluorescence polarization;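 active = inhibition above the mean over all tested compounds plus 3 SD, cut at about 30% in these data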;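 note: inhibitors block probe labeling of enzyme so polarization drops; 0% = enzyme with DMSO and 100% = wells lacking PAFAH2 protein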
pPAFAH FP inh – pPAFAH (human) enzyme inhibition; inhibition, % at 3.39 µM; recombinant pPAFAH, FP-rhodamine probe fluorescence polarization; Q13093; 330,000 compounds, 1.5% hits;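 active = inhibition above the mean inhibition across the screen plus 3 SD, cut at about 25% in these data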;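 note: inhibitors block binding of the rhodamine activity-based probe so polarization drops; 0% = enzyme with DMSO and 100% = wells lacking pPAFAH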
pPAFAH confirm – pPAFAH (human) inhibition, confirmed | shares compounds with pPAFAH FP inh | recombinant pPAFAH, FP-Rh probe fluorescence polarization | inhibition, % at 3.39 µM | 2,300 compounds, 72% hits | AID 463230;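 active = mean inhibition of the triplicate above the hit cutoff set for the earlier primary screen, cut at about 25% in these data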;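 note: 0% = enzyme with DMSO and 100% = wells lacking pPAFAH enzyme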
An asterisk follows results filed as active. The list is not random: actives were taken first. Their share in the collection is about 2.7%.

How did COC(=O)C1=C(C)N(Cc2ccccc2C(F)(F)F)C(=NCc2ccccc2)NC1c1ccc(Cl)cc1 (stereo not drawn) do in these assays?
ARFGAP1 inh: 11.1; ASAP1 GAP inh: -0.3

Results for N/C(Cc1ccc([N+](=O)[O-])cc1)=N\OC(=O)Cc1ccccc1 ?
ARFGAP1 inh: 5.2; PAFAH1B3 inh: -5.4; ASAP1 GAP inh: 2.9; PAFAH1B2 inh: 6.2; PAFAH2 FP inh: 8.5; pPAFAH FP inh: 5.9

How did CCCCC(=Nc1ccc(N)cc1)C1=C(O)C(C(=O)OC)C(C)(C)CC1=O (stereo not drawn) do in these assays?
ARFGAP1 inh: -13.4; PAFAH1B3 inh: 14.4; ASAP1 GAP inh: -1.9; PAFAH1B2 inh: 9.6; PAFAH2 FP inh: 10.5; pPAFAH FP inh: 37.9*; pPAFAH confirm: 8.1

How did CC(C)(C)N(Cc1ccc2c(c1)OCO2)C(=O)/C=C\S(=O)c1ccccc1 (stereo not drawn) do in these assays?
ARFGAP1 inh: -3.1; PAFAH1B3 inh: 6.0; ASAP1 GAP inh: 7.0; PAFAH1B2 inh: 0.4; PAFAH2 FP inh: -6.1

What do the screens show for `CC(=O)Nc1ccc(C=NNc2ccc(S(=O)(=O)Nc3ccccc3C(=O)O)cc2[N+](=O)[O-])cc1`?
ARFGAP1 inh: 12.1; PAFAH1B3 inh: 26.7*; ASAP1 GAP inh: 16.1; PAFAH1B2 inh: 25.7*; PAFAH2 FP inh: 29.4; pPAFAH FP inh: 64.0*; pPAFAH confirm: 66.5*

Results for COC(=O)COc1ccc(C2Nc3c(Cl)ccc(C(=O)O)c3C3C=CCC32)cc1 (stereo not drawn) ?
ARFGAP1 inh: 2.5; PAFAH1B3 inh: 5.6; ASAP1 GAP inh: -0.4; PAFAH1B2 inh: 2.6; PAFAH2 FP inh: 28.1; pPAFAH FP inh: 36.2*; pPAFAH confirm: 11.5

What do the screens show for `COC(=O)c1ccccc1-c1c2ccc(=N)cc-2oc2cc(N)ccc12`?
ARFGAP1 inh: 5.0; PAFAH1B3 inh: 149.5*; ASAP1 GAP inh: -2.3; PAFAH1B2 inh: 133.9*; PAFAH2 FP inh: 147.8*; pPAFAH FP inh: 125.6*; pPAFAH confirm: 132.1*

What do the screens show for `Cc1ccccc1NC(=O)c1sc2nc3c(c(-c4ccco4)c2c1N)CCC3`?
ARFGAP1 inh: 8.2; PAFAH1B3 inh: 5.4; ASAP1 GAP inh: 9.3; PAFAH1B2 inh: 5.2; PAFAH2 FP inh: 8.7; pPAFAH FP inh: 36.0*; pPAFAH confirm: 23.6

What do the screens show for `O=C(O)c1cc([N+](=O)[O-])ccc1NCc1ccccc1`?
ARFGAP1 inh: -12.0; PAFAH1B3 inh: 3.3; ASAP1 GAP inh: -10.2; PAFAH1B2 inh: 12.8; PAFAH2 FP inh: 2.9; pPAFAH FP inh: 3.1

Results for COC(=O)C1=C(C)N(Cc2ccc(C(F)(F)F)cc2)C(=NCc2ccccc2C(F)(F)F)NC1c1ccccc1C(F)(F)F (stereo not drawn) ?
ARFGAP1 inh: 6.8; ASAP1 GAP inh: 3.8

How did COc1ccc(S(=O)(=O)/N=C2/NC(=O)/C(=C\c3ccco3)S2)cc1 do in these assays?
ARFGAP1 inh: -2.5; PAFAH1B3 inh: 17.7; ASAP1 GAP inh: -8.1; PAFAH1B2 inh: -3.2; PAFAH2 FP inh: -3.8; pPAFAH FP inh: 35.3*; pPAFAH confirm: 21.1

What do the screens show for `Cc1ccccc1C(=O)N(C)[C@H]1C[C@H]2c3[nH]c4c(-c5ccccc5)cccc4c3CCN2C(=O)[C@H]1[C@H](C)O`?
ARFGAP1 inh: -2.0; ASAP1 GAP inh: -5.8

How did CCOCCCNC(=O)c1ccc(CS(=O)(=O)Cc2cccc(C)c2)o1 do in these assays?
ARFGAP1 inh: 7.7; PAFAH1B3 inh: 4.2; ASAP1 GAP inh: 4.8; PAFAH1B2 inh: -2.0; PAFAH2 FP inh: -2.7; pPAFAH FP inh: 0.0

What do the screens show for `Cc1cc(SCC(=O)c2ccc(O)c(O)c2)n2nc(C)c(-c3ccccc3)c2n1`?
ARFGAP1 inh: 3.1; PAFAH1B3 inh: 13.2; ASAP1 GAP inh: 10.0; PAFAH1B2 inh: -0.9; PAFAH2 FP inh: 17.0; pPAFAH FP inh: 71.8*; pPAFAH confirm: 88.4*

Results for CC(C)=CCC12Oc3cc(O)ccc3C1(O)Oc1cc(O)c([C@H]3C=C(C)CC(c4ccc(O)cc4O)[C@H]3C(=O)c3ccc(O)cc3O)c(O)c1C2=O (stereo partly drawn) ?
pPAFAH FP inh: 14.2

How did CCCCNC(=O)C[C@H]1C[C@@]2(C(=O)OC)C(=C[C@H](C(C)(C)C)O[C@@H]2C)N(Cc2ccc3c(c2)OCO3)C1=O do in these assays?
ARFGAP1 inh: -1.4; ASAP1 GAP inh: -2.0

What do the screens show for `COc1ccc(NC(=O)CSc2sc3c(O)cc(=O)[nH]c3c2C#N)c(OC)c1`?
ARFGAP1 inh: 1.1; PAFAH1B3 inh: 12.6; ASAP1 GAP inh: 2.4; PAFAH1B2 inh: 8.8; PAFAH2 FP inh: 23.0; pPAFAH FP inh: 36.2*; pPAFAH confirm: 13.7

Results for COc1ccccc1S(=O)(=O)N(C)C[C@H]1Oc2cc(Br)ccc2S(=O)(=O)N([C@H](C)CO)C[C@H]1C ?
ARFGAP1 inh: 12.0; ASAP1 GAP inh: 3.0

How did O=C(NCc1cc([N+](=O)[O-])ccc1O)c1cccnc1Sc1ccc(Cl)cc1 do in these assays?
ARFGAP1 inh: -2.3; PAFAH1B3 inh: 7.6; ASAP1 GAP inh: 11.0; PAFAH1B2 inh: -3.7; PAFAH2 FP inh: 16.5; pPAFAH FP inh: 4.3

Results for O=C(c1cc(S(=O)(=O)N2CCOCC2)c(Cl)cc1Cl)N1CCCC1 ?
ARFGAP1 inh: 4.5; PAFAH1B3 inh: 1.9; ASAP1 GAP inh: 7.3; PAFAH1B2 inh: 2.6; PAFAH2 FP inh: -3.9

Results for COc1cccc(CNC(=O)CCC2CCCN(C(=O)Cc3ccccc3F)C2)c1 (stereo not drawn) ?
ARFGAP1 inh: -3.5; PAFAH1B3 inh: 5.1; ASAP1 GAP inh: -7.0; PAFAH1B2 inh: -1.0; PAFAH2 FP inh: 5.7; pPAFAH FP inh: 0.0

How did CCC(=Nc1ccc(N)cc1)C1=C(O)C(C(=O)OC)C(C)(C)CC1=O (stereo not drawn) do in these assays?
ARFGAP1 inh: 7.8; PAFAH1B3 inh: 12.3; ASAP1 GAP inh: 1.3; PAFAH1B2 inh: -2.0; PAFAH2 FP inh: 9.2; pPAFAH FP inh: 58.0*; pPAFAH confirm: 0.6

Results for O=c1c(O)cccc2cc(O)c(O)c(O)c12 ?
ARFGAP1 inh: -4.3; PAFAH1B3 inh: 42.0*; ASAP1 GAP inh: -0.2; PAFAH1B2 inh: 34.7*; PAFAH2 FP inh: 86.6*; pPAFAH FP inh: 93.6*; pPAFAH confirm: 87.9*

How did COC(=O)c1ccccc1NC(=O)CCC(=O)N1CCSc2ccccc21 do in these assays?
ARFGAP1 inh: 2.9; PAFAH1B3 inh: -2.4; ASAP1 GAP inh: -0.5; PAFAH1B2 inh: 9.0; PAFAH2 FP inh: 1.5; pPAFAH FP inh: 40.6*; pPAFAH confirm: 3.7

Results for CCCCCCCC/C=C\CCCCCCCC(=O)NCCO ?
ARFGAP1 inh: 7.2; PAFAH1B3 inh: 9.8; ASAP1 GAP inh: -4.5; PAFAH1B2 inh: 7.8; PAFAH2 FP inh: 6.8; pPAFAH FP inh: 2.5

Results for Cc1ccc(N=Nc2c(O)[nH]c(=O)[nH]c2=O)cc1S(=O)(=O)Nc1ccc(Br)cc1 ?
ARFGAP1 inh: -8.4; PAFAH1B3 inh: 13.3; ASAP1 GAP inh: -3.8; PAFAH1B2 inh: -0.3; PAFAH2 FP inh: 18.4; pPAFAH FP inh: 76.2*; pPAFAH confirm: 24.5
